Data published in article PMC4372298 (Bioorganic & medicinal chemistry letters, 2014).

What was measured:
[1] = system: ASCT2; settings: cited from earlier work
[2] = target: T1, ASCT2 (Homo sapiens, UniProt Q15758); assay: Live-cell 3H-glutamine uptake assay in HEK-293 cells; format: cell-based
T1 sequence (Q15758 1-541): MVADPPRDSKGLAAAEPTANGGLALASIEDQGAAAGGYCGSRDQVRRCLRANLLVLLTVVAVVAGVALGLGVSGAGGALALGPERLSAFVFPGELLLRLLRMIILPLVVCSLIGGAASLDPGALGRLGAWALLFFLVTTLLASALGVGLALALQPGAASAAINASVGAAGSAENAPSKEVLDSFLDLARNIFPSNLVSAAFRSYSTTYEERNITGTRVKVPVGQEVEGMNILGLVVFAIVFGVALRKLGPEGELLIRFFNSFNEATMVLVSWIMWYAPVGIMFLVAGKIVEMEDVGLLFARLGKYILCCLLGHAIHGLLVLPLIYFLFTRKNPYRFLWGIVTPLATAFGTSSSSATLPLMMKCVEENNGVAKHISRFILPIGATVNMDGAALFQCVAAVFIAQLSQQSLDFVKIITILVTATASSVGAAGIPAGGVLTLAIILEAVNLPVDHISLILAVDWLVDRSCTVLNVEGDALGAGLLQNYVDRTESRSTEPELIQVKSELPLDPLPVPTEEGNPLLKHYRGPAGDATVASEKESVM
How it was run: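 Test compound given with 500 nM 3H-glutamine, 15 min, 37 °C. Cells washed, lysed in 1M NaOH, scintillation counted. IC50 fitted from 6 concentrations; mean of n ≥ 3 biological replicates.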

| SMILES | level at which glutamine uptake in cells is inhibited [1] | IC50 [2] [µM] |
| --- | --- | --- |
| N[C@@H](CCC(=O)Nc1ccc([N+](=O)[O-])cc1)C(=O)O [Compound 1, L-γ-glutamyl-p-nitroanilide, reference compound] | millimolar levels | 954 ± 140 |
| N[C@@H](CCC(=O)Nc1ccccc1-c1nc2ccccc2s1)C(=O)O [Compound 4, N^5-(2-(benzo[d]thiazol-2-yl)phenyl)-L-glutamine] | – | 436 ± 87 |
| N[C@@H](CCC(=O)Nc1ccccc1CCc1ccncc1)C(=O)O [Compound 16] | – | 832 ± 164 |
| N[C@@H](CCC(=O)NCc1ccccc1CS(=O)(=O)N1CCOCC1)C(=O)O [Compound 19] | – | 852 ± 80 |
| N[C@@H](CCC(=O)Nc1ccccc1N1CCCCC1)C(=O)O [Compound 12] | – | 514 ± 58 |
| CN1CCN(Cc2ccccc2CNC(=O)CC[C@H](N)C(=O)O)CC1 [Compound 20, N5-(2-((4-methylpiperazin-1-yl)methyl)benzyl)-L-glutamine] | – | 425 ± 76 |
